The test system of test [1] is Mus musculus. The test is described as follows: Antitumor activity expressed as a ratio of tumor volumes of test (T) animals compared to control (C) animals(100) at a dose of 12.5 mg/kg/day. The format is functional. A digest of the protocol:
(§1)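 BDF1 female mice in groups of 5 received 10^6 M5076 cells im into the left leg on day 0. Drug was dissolved in 10-20% DMSO in arachis oil and given ip daily on days 1-17; controls got vehicle only. Tumor volumes were measured on days 12, 16, 20 and 24. T/C = test/control tumor volume ×100.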

The test system of test [2] is Mus musculus. The test is described as follows: Number of M5076 reticulum cell sarcoma bearing mice survived among the tested (5) on day 24 after treating with compound dose of 12.5 mg/Kg/day. The format is functional. A digest of the protocol:
as §1

In test [3] the target is T1, Bifunctional dihydrofolate reductase-thymidylate synthase (Toxoplasma gondii, UniProt Q07422).
T1 sequence (Q07422 whole entry): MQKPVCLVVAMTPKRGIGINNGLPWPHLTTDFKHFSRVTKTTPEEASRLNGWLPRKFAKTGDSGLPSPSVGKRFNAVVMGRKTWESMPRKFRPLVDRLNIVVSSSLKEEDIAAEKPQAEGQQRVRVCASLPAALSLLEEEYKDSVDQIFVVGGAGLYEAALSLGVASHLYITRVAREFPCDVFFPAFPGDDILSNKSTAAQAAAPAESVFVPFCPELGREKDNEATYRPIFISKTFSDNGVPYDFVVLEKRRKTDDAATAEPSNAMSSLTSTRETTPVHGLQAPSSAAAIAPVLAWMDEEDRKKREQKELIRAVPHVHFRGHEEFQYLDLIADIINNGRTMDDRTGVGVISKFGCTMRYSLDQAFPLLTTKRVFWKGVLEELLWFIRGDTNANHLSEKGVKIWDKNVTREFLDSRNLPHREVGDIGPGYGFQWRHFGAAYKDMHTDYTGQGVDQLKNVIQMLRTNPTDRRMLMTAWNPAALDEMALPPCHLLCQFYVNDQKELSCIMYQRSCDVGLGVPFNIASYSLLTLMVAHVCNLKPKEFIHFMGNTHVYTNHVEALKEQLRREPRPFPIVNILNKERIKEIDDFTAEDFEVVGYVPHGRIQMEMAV
The test is described as follows: Inhibitory activity against Dihydrofolate reductase from Toxoplasma gondii was evaluated using 90 uM dihydrofolic acid as substrate.

The test system of test [4] is Mus musculus. The test is described as follows: Antitumor activity expressed as a ratio of tumor volumes of test (T) animals compared to control (C) animals(100) at a dose of 3.125 mg/kg/day. The format is functional. The method in brief: as §1
The test system of test [5] is Mus musculus. The test is described as follows: Number of M5076 reticulum cell sarcoma bearing mice survived among the tested (5) on day 24 after treating with compound dose of 3.125 mg/Kg/day. It is filed as functional. The method in brief:
as §1

For test [6], the system named is Mus musculus. The test is described as follows: Antitumor activity expressed as a ratio of tumor volumes of test (T) animals compared to control (C) animals(100) at a dose of 25 mg/kg/day. The format is functional. A digest of the protocol:
as §1

Test [7] concerns Mus musculus. The test is described as follows: Number of M5076 reticulum cell sarcoma bearing mice survived among the tested (5) on day 24 after treating with compound dose of 25 mg/Kg/day. It is filed as functional. A digest of the protocol: as §1

The structures appear in SMILES notation.

For `CCc1nc(N)nc(N)c1-c1ccc(N(C)Cc2ccc(C(=O)NC)cc2)c([N+](=O)[O-])c1`, the T/C (as a rule, the result in the treated group divided by that in the control group, in per cent) in test [1] is on record as 15%. Besides, the Survivors in test [2] was found to be 5. Also, the IC50 (commonly the concentration at which inhibition is half-maximal) in test [3] is 7.4 nM.

For `CCc1nc(N)nc(N)c1-c1ccc(NCc2ccc(C(=O)O)cc2)c([N+](=O)[O-])c1`, 1.8 nM corresponded to half-maximal inhibition in test [3] (IC50).

Turning to `CCc1nc(N)nc(N)c1-c1ccc(N(C)Cc2ccc(C(=O)O)cc2)c([N+](=O)[O-])c1`, in test [1], the T/C is recorded as 100%. Besides, in test [2], the Survivors amounted to 5. In addition, the IC50 in test [3] was 3.1 nM.

Regarding `CN(Cc1cnc2nc(N)nc(N)c2n1)c1ccc(C(=O)N[C@@H](CCC(=O)O)C(=O)O)cc1` [METHOTREXATE], in test [4], the T/C stood at 92%. For the same compound, in test [5], the Survivors was 5.

In test [3], `CCOC(=O)CCC(NC(=O)c1ccc(CNc2ccc(-c3c(N)nc(N)nc3CC)cc2[N+](=O)[O-])cc1)C(=O)OCC` (stereo not drawn) returned an IC50 of 7.1 nM.

Regarding `CCc1nc(N)nc(N)c1-c1ccc(NCc2ccc(C(N)=O)cc2)c([N+](=O)[O-])c1`, in test [3], it took 3.7 nM to reach half-maximal inhibition (IC50).

In turn, `CCc1nc(N)nc(N)c1-c1ccc(N(C)Cc2ccc(C3=NC(C)(C)CO3)cc2)c([N+](=O)[O-])c1` came in with an IC50 in test [3] of 14 nM.

For `Cc1nc(N)nc(N)c1-c1ccc(Cl)c(Cl)c1` [METOPRINE], the T/C in test [4] was under 8%. The Survivors in test [5] turned out to be 1.

For `CCc1nc(N)nc(N)c1-c1ccc(N(C)Cc2ccccc2)c([N+](=O)[O-])c1`, the T/C in test [6] turned out to be 37%. The Survivors in test [7] is 5.

Consider `CCc1nc(N)nc(N)c1-c1ccc(NCc2ccccc2)c([N+](=O)[O-])c1`, for which the IC50 in test [3] is 19 nM.

As for `CCc1nc(N)nc(N)c1-c1ccc(NCc2ccc(C3OCCO3)cc2)c([N+](=O)[O-])c1`, 15 nM corresponded to half-maximal inhibition in test [3] (IC50).

For `CCc1nc(N)nc(N)c1-c1ccc(NCc2ccc(C(=O)N3CCCCC3)cc2)c([N+](=O)[O-])c1`, the IC50 in test [3] was 140 nM.

`CCc1nc(N)nc(N)c1-c1ccc(NCc2ccc(C(=O)NC(CCC(=O)O)C(=O)O)cc2)c([N+](=O)[O-])c1` (stereo not drawn) displayed an IC50 in test [3] of 6.2 nM.

In turn, `CCc1nc(N)nc(N)c1-c1ccc(NCc2ccc(C(=O)N(C)C)cc2)c([N+](=O)[O-])c1` registered an IC50 in test [3] of 7.9 nM.

With `CCc1nc(N)nc(N)c1-c1ccc(NCc2ccc(S(N)(=O)=O)cc2)c([N+](=O)[O-])c1`, it took 5.8 nM to reach half-maximal inhibition in test [3] (IC50).

In turn, `CCc1nc(N)nc(N)c1-c1ccc(NCc2ccc(C(=O)NC)cc2)c([N+](=O)[O-])c1` showed a half-inhibitory concentration (IC50) in test [3] of 4.3 nM.

For the origin of these results see ChEMBL document CHEMBL1130351, “Nonclassical 2,4-diamino-5-aryl-6-ethylpyrimidine antifolates: activity as inhibitors of dihydrofolate reductase from Pneumocystis carinii and Toxoplasma gondii and as antitumor agents” (J Med Chem, 1997).
